Data: ChEMBL document CHEMBL2321775, “Synthesis and biological characterization of new aminophosphonates for mitochondrial pH determination by (31)P NMR spectroscopy” (J Med Chem, 2013)

Test system: not listed separately
Assay: Toxicity against Chlamydomonas reinhardtii D66 assessed as loss of photosynthetic activity after 1 hr
Conditions: Chlamydomonas reinhardtii D66 cells, read-out: LD50
Procedure, shortened: (§1)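 Cell wall-less C. reinhardtii D66 grown in Tris acetate phosphate medium to 1−5 × 10^6 cells/mL at 25 °C. Exposed 1 h at 25 °C to 0.01−1 mM compound (DMSO ≤0.1%), under saturating light for photosynthesis or in the dark for respiration. NaHCO3 added (1 mM), then O2 measured by Clark electrode against DMSO control. LD50 is the concentration giving 50% activity loss.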
`CCOP(=O)(OCC)C(C)(CCC[P+](c1ccccc1)(c1ccccc1)c1ccccc1)NCC(C)C.[Br-]` (racemic) gave an LC50 at 1 h of 300 µM.
In the case of `CCOP(=O)(OCC)C(NCCCC[P+](c1ccccc1)(c1ccccc1)c1ccccc1)C(C)C.[Br-]` (racemic), the LC50 at 1 h is reported as 250 µM.
In the case of `CCOP(=O)(OCC)C(NCCCCCC[P+](c1ccccc1)(c1ccccc1)c1ccccc1)C(C)C.[Br-]` (racemic), the LC50 at 1 h is reported as 130 µM.
For `CCOP(=O)(OCC)C(NCCCCCCCC[P+](c1ccccc1)(c1ccccc1)c1ccccc1)C(C)C.[Br-]` (racemic), the LC50 at 1 h was 25 µM.
For `CCOP(=O)(OCC)C(NCCCCCCCCCCCC[P+](c1ccccc1)(c1ccccc1)c1ccccc1)C(C)C.[Br-]` (racemic), the LC50 at 1 h was < 10 µM.

Test system: Liver
Assay: Toxicity against Sprague-Dawley rat liver assessed as mitochondrial membrane potential incubated for 1 hr followed by compound washout measured after 10 mins
Format: tissue-based
Conditions: not given
Procedure, shortened: (§2)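 Livers perfused at 37 °C with 0.1 mM compound for 1 h, then 10 min cold KH washout. Mitochondria isolated in ice-cold 0.3 M sucrose by differential centrifugation for membrane potential measurement. RCR was taken as respiration with 0.5 mM ADP divided by respiration after ADP phosphorylation ended, in KH2PO4/EDTA/MOPS/MgCl2 with glutamate 20 mM and malate 1 mM, pH 7.2, 37 °C. Mean ± SD.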
`CCCNC(C)(C)P(=O)(OCC)OCC` showed an Activity of 181.3 mV.

Test system: Liver
Assay: Toxicity against Sprague-Dawley rat liver assessed as ATP content incubated for 1 hr followed by compound washout measured after 10 mins
Format: tissue-based
Conditions: not given
Procedure, shortened: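 Rat livers perfused at 37 °C with KH buffer containing 0.1 mM compound for 1 h, then washed out for 10 min with cold KH. Organ freeze-clamped in liquid nitrogen and ATP measured enzymatically in perchloric extracts, given as μmol/g. Mean ± SD of 3−9 experiments.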
With `CCCNC(C)(C)P(=O)(OCC)OCC` the Activity was 2.33 µmol/g.

Test system: not listed separately
Assay: Toxicity against Chlamydomonas reinhardtii D66 assessed as loss of respiratory activity after 1 hr
Conditions: Chlamydomonas reinhardtii D66 cells, read-out: LD50
Procedure, shortened: as §1
In the case of `CCOP(=O)(OCC)C(C)(CCC[P+](c1ccccc1)(c1ccccc1)c1ccccc1)NCC(C)C.[Br-]` (racemic), the LC50 at 1 h is reported as 300 µM.
For `CCOP(=O)(OCC)C(NCCCC[P+](c1ccccc1)(c1ccccc1)c1ccccc1)C(C)C.[Br-]` (racemic), the LC50 at 1 h was 150 µM.
For `CCOP(=O)(OCC)C(NCCCCCC[P+](c1ccccc1)(c1ccccc1)c1ccccc1)C(C)C.[Br-]` (racemic), the LC50 at 1 h was 130 µM.
For `CCOP(=O)(OCC)C(NCCCCCCCC[P+](c1ccccc1)(c1ccccc1)c1ccccc1)C(C)C.[Br-]` (racemic), the LC50 at 1 h was 25 µM.
With `CCOP(=O)(OCC)C(NCCCCCCCCCCCC[P+](c1ccccc1)(c1ccccc1)c1ccccc1)C(C)C.[Br-]` (racemic) the LC50 at 1 h was < 10 µM.

Test system: not listed separately
Assay: Drug uptake in Sprague-Dawley rat liver cytosol incubated for 1 hr followed by compound washout measured after 10 mins
Format: ADME, tissue-based
Conditions: not given
Procedure, shortened: (§3)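 Sprague−Dawley male rat livers (120−150 g) perfused via the portal vein, non-recirculating, at 37 °C with KH bicarbonate buffer (95% O2/5% CO2, pH 7.35) at 3 mL/min/g. After 30 min equilibration, 0.1 mM compound was given for 1 h, followed by a 10 min ice-cold KH washout. Liver homogenised in 0.25 M sucrose/10 mM HEPES pH 7.5; cytosol and mitochondria separated by differential centrifugation and levels reported as μmol/g. 3−9 experiments, mean ± SD.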
`CCCNC(C)(C)P(=O)(OCC)OCC` showed a Drug uptake of 0.56 µmol/g.

Test system: not listed separately
Assay: Dissociation constant, pKa of the compound in Krebs-Henseleit buffer
Format: physicochemical
Conditions: not given
Procedure, shortened: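 31P NMR titration at 25 °C in Krebs−Henseleit buffer, with shifts referenced to external phosphoric acid and a D2O capillary as lock. Diethoxyphosphoryl shift plotted against pH (range 1.5−12) and fitted to the Henderson−Hasselbalch equation by nonlinear regression. Three independent titrations per compound, mean ± SEM.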
`CCCNC(C)(C)P(=O)(OCC)OCC` showed a pKa of 6.99.
In the case of `CCOP(=O)(OCC)C(C)(CCC[P+](c1ccccc1)(c1ccccc1)c1ccccc1)NCC(C)C.[Br-]` (racemic), the pKa is reported as 5.39.
Work on `CCOP(=O)(OCC)C(NCCCC[P+](c1ccccc1)(c1ccccc1)c1ccccc1)C(C)C.[Br-]` (racemic) yielded a pKa of 5.47.
`CCOP(=O)(OCC)C(NCCCCCC[P+](c1ccccc1)(c1ccccc1)c1ccccc1)C(C)C.[Br-]` (racemic) gave a pKa of 5.99.
For `CCOP(=O)(OCC)C(NCCCCCCCC[P+](c1ccccc1)(c1ccccc1)c1ccccc1)C(C)C.[Br-]` (racemic), the pKa was 6.23.
With `CCOP(=O)(OCC)C(NCCCCCCCCCCCC[P+](c1ccccc1)(c1ccccc1)c1ccccc1)C(C)C.[Br-]` (racemic) the pKa was 6.38.
`CCOP(=O)(OCC)C(NCCCCCC[P+](c1ccccc1)(c1ccccc1)c1ccccc1)C(C)(C)C.[Br-]` (racemic) gave a pKa of 5.63.
With `CCOP(=O)(OCC)C(C)(N)CCC[P+](c1ccccc1)(c1ccccc1)c1ccccc1` (racemic) the pKa was 5.13.

Test system: Liver
Assay: Toxicity against Sprague-Dawley rat liver assessed as respiratory control ratio incubated for 1 hr followed by compound washout measured after 10 mins
Format: tissue-based
Conditions: not given
Procedure, shortened: as §2
`CCCNC(C)(C)P(=O)(OCC)OCC` gave a Ratio of 5.9.

Test system: NIH3T3
Assay: (§4) Cytotoxicity against mouse 3T3 cells assessed as cell viability after 3 hrs by spectrophotometric analysis
Format: cell-based
Conditions: nih3t3, 3 h
Procedure, shortened: (§5)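 Confluent 3T3 fibroblasts (DMEM, 10% FCS, 37 °C, 5% CO2) were switched to phenol red-free DMEM with 1% glucose and exposed 3 h to compound at 0.01−5 mM final (0.1% DMSO). Cells were then given neutral red (50 μg/mL, 2% FCS MEM) for 2 h and read at 540 nm. LD50 and LD10 were taken from dose−response curves over 3−6 experiments.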
For `CCCNC(C)(C)P(=O)(OCC)OCC`, the LD10 was 76 mM.
`CCOP(=O)(OCC)C(C)(CCC[P+](c1ccccc1)(c1ccccc1)c1ccccc1)NCC(C)C.[Br-]` (racemic) gave an LD10 of 0.5 mM.
`CCOP(=O)(OCC)C(NCCCC[P+](c1ccccc1)(c1ccccc1)c1ccccc1)C(C)C.[Br-]` (racemic) showed an LD10 of 0.3 mM.
In the case of `CCOP(=O)(OCC)C(NCCCCCC[P+](c1ccccc1)(c1ccccc1)c1ccccc1)C(C)C.[Br-]` (racemic), the LD10 is reported as 0.2 mM.
With `CCOP(=O)(OCC)C(NCCCCCCCC[P+](c1ccccc1)(c1ccccc1)c1ccccc1)C(C)C.[Br-]` (racemic) the LD10 was 0.05 mM.
With `CCOP(=O)(OCC)C(NCCCCCCCCCCCC[P+](c1ccccc1)(c1ccccc1)c1ccccc1)C(C)C.[Br-]` (racemic) the LD10 was 0.01 mM.
`CCOP(=O)(OCC)C(NCCCCCC[P+](c1ccccc1)(c1ccccc1)c1ccccc1)C(C)(C)C.[Br-]` (racemic) gave an LD10 of 0.2 mM.

Test system: not listed separately
Assay: as §4
Format: cell-based, NIH3T3
Conditions: 3T3 cells (NIH3T3), read-out: LD50
Procedure, shortened: as §5
In the case of `CCOP(=O)(OCC)C(C)(CCC[P+](c1ccccc1)(c1ccccc1)c1ccccc1)NCC(C)C.[Br-]` (racemic), the CC50 at 3 h is reported as 700 µM.
In the case of `CCOP(=O)(OCC)C(NCCCC[P+](c1ccccc1)(c1ccccc1)c1ccccc1)C(C)C.[Br-]` (racemic), the CC50 at 3 h is reported as 600 µM.
For `CCOP(=O)(OCC)C(NCCCCCC[P+](c1ccccc1)(c1ccccc1)c1ccccc1)C(C)C.[Br-]` (racemic), the CC50 at 3 h was 500 µM.
`CCOP(=O)(OCC)C(NCCCCCCCC[P+](c1ccccc1)(c1ccccc1)c1ccccc1)C(C)C.[Br-]` (racemic) showed a CC50 at 3 h of 300 µM.
`CCOP(=O)(OCC)C(NCCCCCCCCCCCC[P+](c1ccccc1)(c1ccccc1)c1ccccc1)C(C)C.[Br-]` (racemic) gave a CC50 at 3 h of 20 µM.
Work on `CCOP(=O)(OCC)C(NCCCCCC[P+](c1ccccc1)(c1ccccc1)c1ccccc1)C(C)(C)C.[Br-]` (racemic) yielded a CC50 at 3 h of 300 µM.

Test system: NIH3T3
Assay: Cytotoxicity against mouse 3T3 cells assessed as LDH release per mg of protein at LD10 concentration after 1 hr by spectrophotometric analysis
Format: cell-based
Conditions: nih3t3, 1 h
Procedure, shortened: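 LDH released into the supernatant was measured after 1 h with a kit and expressed per mg protein. Total LDH was obtained from a Triton X-100 (1%) lysis control. Means of 3−6 independent experiments.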
In the case of `CCCNC(C)(C)P(=O)(OCC)OCC`, the Activity is reported as 11.9 IU.
`CCOP(=O)(OCC)C(C)(CCC[P+](c1ccccc1)(c1ccccc1)c1ccccc1)NCC(C)C.[Br-]` (racemic) showed an Activity of 12.9 IU.
Molecule `CCOP(=O)(OCC)C(NCCCC[P+](c1ccccc1)(c1ccccc1)c1ccccc1)C(C)C.[Br-]` (racemic) has an Activity of 10.7 IU.
For `CCOP(=O)(OCC)C(NCCCCCC[P+](c1ccccc1)(c1ccccc1)c1ccccc1)C(C)C.[Br-]` (racemic), the Activity was 15.9 IU.
In the case of `CCOP(=O)(OCC)C(NCCCCCCCC[P+](c1ccccc1)(c1ccccc1)c1ccccc1)C(C)C.[Br-]` (racemic), the Activity is reported as 49.4 IU.
With `CCOP(=O)(OCC)C(NCCCCCCCCCCCC[P+](c1ccccc1)(c1ccccc1)c1ccccc1)C(C)C.[Br-]` (racemic) the Activity was 52.7 IU.
`CCOP(=O)(OCC)C(NCCCCCC[P+](c1ccccc1)(c1ccccc1)c1ccccc1)C(C)(C)C.[Br-]` (racemic) gave an Activity of 16.7 IU.

Test system: not listed separately
Assay: Drug uptake in Sprague-Dawley rat liver mitochondria incubated for 1 hr followed by compound washout measured after 10 mins
Format: ADME
Conditions: not given
Procedure, shortened: as §3
For `CCCNC(C)(C)P(=O)(OCC)OCC`, the Drug uptake was < 0.05 µmol/g.
